The text below walks through data of ChEMBL document CHEMBL1124631, “3-(aminoalkyl)-1,2,3,4-tetrahydro-5H-[1]benzopyrano[3,4-c] pyridin-5-ones as potential anticholinergic bronchodilators” (1989).

For test [1], the species on record is Canis familiaris. Nature of the test: Compound dose for inhibiting dog cholinergic bronchoconstriction by 50% of control value. It is filed as functional. Particulars: Canis lupus familiaris, Lung; read-out: ID50 (the source's name). The procedure, abridged: (§1)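 Dogs with femoral vein cannulated; respiratory rate, heart rate and arterial pressure monitored. Bunolol 0.5 mg/kg iv given 30 min before pilocarpine nitrate infusion (0.2 mg/kg/h) to induce bronchospasm and salivation. Saliva collected from catheterized Wharton's duct every 5 min. Cumulative iv doses 1–10,000 μg/kg given every 5 min. ID50 by linear regression of log cumulative dose vs % inhibition. Mostly one dog per compound.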

Test [2] relates to Cavia porcellus. Nature of the test: Methacholine challenge test was performed on guinea pigs by administration of compound at 25 mg/kg perorally. It is filed as functional. Particulars: route oral. The gist of the method:
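Hartley guinea pigs, six per treatment, dosed orally at 25 mg/kg 15 min before challenge. Exposed for 10 min to 0.1% methacholine chloride aerosol from two nebulizers in a closed chamber, air pressure 10 lb/in.². Time from aerosol onset to collapse recorded and averaged ± S.E.M. Non-collapsing animals removed at 10 min and scored 10.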

The species entered for test [3] is Canis familiaris. The test can be described thus: Pulmonary selectivity measured as the ratio of salivation and bronchospasm. The test is classed as functional, Canis lupus familiaris, Bronchiole. The procedure, abridged: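 Pilocarpine-infused dog model measuring pulmonary resistance and salivary output under cumulative iv doses (1–10,000 μg/kg). ID50 for each response by log dose–response linear regression. Selectivity = ID50 for salivation inhibition divided by ID50 for bronchospasm inhibition. Most compounds tested in one dog.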

The species named for test [4] is Canis familiaris. The test can be described thus: Inhibition of dog salivation by 50% of control value. The test is classed as functional. Particulars: Canis lupus familiaris; read-out: ID50 (the source's name). The gist of the method: as §1

Each structure is given as a SMILES string.

Turning to `CCOc1cc2oc(=O)c3c(c2cc1OCC)CCN(CC(C)N1CCCCC1)C3` (stereo unspecified), the ED50 in test [1] turned out to be 0.126 mg/kg; in test [4], 0.194 mg/kg. This compound also registered a Collapse time in test [2] of 10 min. Moreover, the Ratio in test [3] worked out at 1.5.

For `COc1ccc2c3c(c(=O)oc2c1)CN(CCN1CC2CCCC(C2)C1)CC3`, the figures for the ED50 in test [1] and in test [4] were 1.03 mg/kg and 0.154 mg/kg, respectively. For the same compound, the Collapse time in test [2] is on record as 7.3 min. In addition, in test [3], the Ratio turned out to be 0.15.

For `CCCN(C)C(C)CN1CCc2c(c(=O)oc3cc(OC)ccc23)C1` (stereo unspecified), the ED50 in test [1] was found to be 0.073 mg/kg; in test [4], 0.084 mg/kg. This compound gave a Collapse time in test [2] of 10 min. For the same compound, the Ratio in test [3] was found to be 1.2.

As for `O=c1oc2ccccc2c2c1CN(CCN1CC3CCC(CC3)C1)CC2`, the ED50 in test [1] was 0.849 mg/kg; in test [4], 0.068 mg/kg. Besides, the Collapse time in test [2] was determined as 5.2 min. Also, the Ratio in test [3] was 0.08.

For the compound `COc1cc2oc(=O)c3c(c2cc1OC)CCN(CC(C)N1CCCC1)C3` (stereo unspecified), the figures for the ED50 in test [1] and in test [4] were 0.017 mg/kg and 0.023 mg/kg, respectively. Further, the Collapse time in test [2] stood at 10 min. In addition, in test [3], the Ratio amounted to 1.4.

Consider `COc1ccc2c3c(c(=O)oc2c1)CN(CCN1CCCCCC1)CC3`, for which the ED50 in test [1] was found to be 0.223 mg/kg; in test [4], 0.398 mg/kg. This compound also returned a Collapse time in test [2] of 8 min. Also, the Ratio in test [3] was determined as 1.8.

Take `CCNC(C)CN1CCc2c(c(=O)oc3cc(OC)ccc23)C1` (stereo unspecified): the ED50 in test [1] came out at 0.086 mg/kg; in test [4], 0.227 mg/kg. For the same compound, the Collapse time in test [2] was 7.5 min. In addition, in test [3], the Ratio was found to be 2.6.

In the case of `COc1ccc2c3c(c(=O)oc2c1)CN(CCN1CCCCC1)CC3`, the values for the ED50 in test [1] and in test [4] were 0.205 mg/kg and 0.141 mg/kg, respectively. The compound also returned a Collapse time in test [2] of 9.5 min. Further, the Ratio in test [3] is reported as 0.69.

With `CC(CN1CCc2c(c(=O)oc3ccccc23)C1)N1CCCCC1` (stereo unspecified), the figures for the ED50 in test [1] and in test [4] were 0.038 mg/kg and 0.219 mg/kg, respectively. Moreover, the Collapse time in test [2] was 10 min. Also, the Ratio in test [3] is 5.8.
